Screening data as filed in PubChem BioAssay.
Shown are actives, neighbours in structure and some others; about 4% of the full set was active somewhere.
TAAR1 antag: human TAAR1 antagonists, primary screen, Fluo-8 calcium fluorescence, CHO RD-HGA16 cells; antagonist; AID 624466, 2012; inhibition, % at 3 µM; 360,000 compounds, 1.5% hits;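 active = inhibition above a per-plate cutoff, the mean inhibition of test compounds on that plate plus 3 SD, cut at about 49% in these data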;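 also: 0% = DMSO plus EC80 beta-PEA response and 100% = DMSO alone without agonist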
Target sequence (Q96RJ0 whole entry, looked up): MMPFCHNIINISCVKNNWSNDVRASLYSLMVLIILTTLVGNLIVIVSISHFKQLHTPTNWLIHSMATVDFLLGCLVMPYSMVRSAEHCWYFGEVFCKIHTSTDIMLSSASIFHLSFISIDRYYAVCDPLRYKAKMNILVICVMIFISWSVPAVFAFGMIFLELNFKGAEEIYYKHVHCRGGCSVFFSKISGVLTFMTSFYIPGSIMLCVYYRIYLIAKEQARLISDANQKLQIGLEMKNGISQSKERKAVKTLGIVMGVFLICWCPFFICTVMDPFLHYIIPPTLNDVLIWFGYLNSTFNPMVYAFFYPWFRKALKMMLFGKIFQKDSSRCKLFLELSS
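System: RD-HGA16 CHO cells with stable hTAAR1 and Gα16 | Probe or stimulus: EC80 β-phenethylamine stimulus | Dosing: 3 µM, single point | Times: Dye loading 75 min at 37 °C, then 30 min room temperature | Measured by: Fluo-8 calcium-sensitive fluorescence | Read-out basis: % inhibition of agonist calcium response | Replicates: n of 1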
OX1R antag-1: antagonists of human orexin 1 receptor (OX1R); OX1R-expressing cells, FRET antagonist read-out; AID 485270, 2010; inhibition, % at 6.6 µM; 330,000 compounds, 1.8% hits; in the data active = inhibition mostly above about 38%, no sharp cut-off; inactive = mostly below about 40%;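 also: 0% = agonist challenge alone and 100% = reference antagonist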
OX1R antag-2: OX1R (HCRTR1) antagonists, primary screen, fluorescence, CHO/OX1R cells, Fluo-8 calcium, orexin A | Fluo-8 calcium fluorescence | Orexin/Hypocretin receptor type 1 (Homo sapiens), O43613 | inhibition, % at 5 µM | 330,000 compounds, 0.43% hits;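 active = inhibition above its plate's threshold, mean inhibition of all tested compounds on the plate plus 3 SD, cut at about 37% in these data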;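 also: 0% = orexin A challenge wells and 100% = SB-334867-A antagonist wells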
TAAR1 ag: human TAAR1 agonists, primary screen, Fluo-8 calcium fluorescence, CHO RD-HGA16 cells. activation, % at 3 µM. 360,000 compounds, 0.99% hits. vehicle wells 0%, saturating PEA agonist 100%. Trace amine-associated receptor 1 (Homo sapiens), Q96RJ0;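 active = activation above the mean activation of all test compounds in the run plus 3 SD, cut at about 38% in these data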
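System: CHO RD-HGA16 cells carrying human TAAR1 plus Gα16; Incubation: 17-24 h seeding, 75 min 37 °C dye, 30 min RT; Measured by: Fluo-8 fluorescence, 5 s baseline then 140 s kinetic read; Control set: DMSO and PEA EC100; Replication: single well for each compound.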
CHO parental Ca: ATP-evoked calcium signal inhibitors, parental CHO, primary screen, counter-screen for OX1R antagonist project, cell-based, fluorescence, Fluo-8 calcium dye; parental CHO-K1, ATP-induced calcium, Fluo-8 fluorescence; inhibition, % at 5.6 µM; 330,000 compounds, 0.63% hits; AID 463079, 2010;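 active = inhibition above that plate's mean sample inhibition plus 3 SD, cut at about 26% in these data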;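 also: 0% = ATP-challenged DMSO wells and 100% = DMSO wells without ATP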
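Test system: untransfected parental CHO cell line; also added: ATP stimulus; dosing: 5.6 µM, single dose; signal: calcium-sensitive Fluo-8 fluorescence; measure: percent inhibition of ATP-evoked calcium rise, normalized to controls; benchmarks: low control ATP plus DMSO, high control DMSO only; replication: one well per compound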
An asterisk follows results filed as active; . = no result given.

SMILES	TAAR1 antag	OX1R antag-1	OX1R antag-2	TAAR1 ag	CHO parental Ca
ClCCN(CCCl)c1ccc(C=Cc2ccncn2)cc1	29	.	.	7	.
COC(=O)C1=C(c2ccccc2OCc2ccccc2)C[C@@H]2CC[C@H]1N2C(=O)NCc1cccc(F)c1	42	41*	35	14	-28
CCOC(=O)[C@]12Cc3cc(C)ccc3[C@H]1N(C(C)C)C(=O)c1ccccc12	-39	.	.	0	.
Cc1ccc(/C=C2/C(=O)NC(=O)N(CCc3ccc(F)cc3)C2=O)o1	28	20	-9	39*	-5
CCCCn1nnnc1C(C1CC1)N1CCC2(CC1)C(=O)NCN2c1ccccc1 (stereo not drawn)	-12	.	.	1	.
C[C@]12CCC3[C@@H](CC[C@H]4C[C@@H](O)CC[C@]34C)C1CCC2=O (stereo partly drawn)	9	0	-12	8	-7
C[C@]12C[C@H](O)[C@@H](O)C[C@@H]1CC[C@@H]1[C@@H]2CC[C@]2(C)C(=O)CC[C@@H]12	51*	.	.	11	.
COc1cc2c(cc1OC)[C@@H]1C(=O)c3ccc4c(c3O[C@@H]1CO2)C[C@H](C(C)C)O4	5	57	12	7	60*
O=c1[nH]c(=O)n(C2CCCCC2)c(O)c1/C=C/C=Nc1ccccc1	43	24	3	39*	-4
CCOC(=O)[C@]12Cc3cc(C)ccc3[C@H]1N(C1CCCCC1)C(=O)c1cc(OC)ccc12	-50	.	.	3	.
Cn1c(=O)[nH]c2nncnc2c1=O	-9	70*	5	-1	-2
O=C(NCCN1CCOCC1)c1ccc(Cl)nc1	-22	13	-5	3	-14
CCOc1cccc(CNCCc2c(C)[nH]c3ccc(OC(F)(F)F)cc23)c1O	49*	15	55*	55*	85*
COC(=O)C1=C(c2ccc(F)cc2F)C[C@@H]2CC[C@H]1N2C(=O)N1CCC(O)CC1	-12	9	-12	1	-4
CCOP(=O)(CCP(=O)(OCC)OCC)OCC.C[CH2][Sn]([Cl])([Cl])[CH2]C	-26	.	.	1	.
Cc1cccc(N2C(=O)NC(=O)/C(=C/c3ccc(-c4ccc(C(=O)O)c(Cl)c4)o3)C2=O)c1	.	33	-5	.	-2
Cc1[nH]c2ccc(OC(F)(F)F)cc2c1CCNCc1cccc([N+](=O)[O-])c1	49*	11	14	44*	29*
COC(=O)C1=C(c2ccc(F)cc2OCc2ccccc2)C[C@@H]2CC[C@H]1N2C(=O)NCc1ccc(Br)cc1	51*	6	0	12	-22
CN1C2CNC(=O)CC1C1CCC2C1 (stereo not drawn)	0	.	.	1	.
C#C[C@]1(O)CCC2C3C(=O)C=C4C=CCC[C@]4(C)C3CC[C@@]21C (stereo partly drawn)	49*	.	.	14	.
CN1CC[C@@H]2CN[C@H](c3ccccc3Br)C[C@@H]21	-21	.	.	3	.
CCCCc1nc(N2CCNCC2)c(C#N)c2c1CSC(C)(C)C2	17	6	-22	40*	-13
O=[N+]([O-])c1ccccc1-c1cc(-c2ccccc2)cc(-c2ccccc2)[n+]1Cc1ccccc1Cl	11	34	70*	0	68*
Cc1[nH]c2ccc(OC(F)(F)F)cc2c1CCNCc1ccc(Cl)cc1	35	.	.	38*	.
C[C@H]1CN([C@@H](C)CO)C(=O)CCCn2nncc2CO[C@H]1CN(C)C(=O)Oc1ccc2ccccc2c1	-21	.	.	-1	.
COC(=O)C1=C(c2cccc3c2S(=O)(=O)c2ccccc2-3)C[C@@H]2CC[C@H]1N2C(=O)N1CCc2cc(OC)c(OC)cc2C1	51*	7	-8	17	-19
CCN1/C(=C\C=C\C2=[N+](CC)c3ccccc3C2(C)C)C(C)(C)c2ccccc21	.	22	108*	.	100*
CCCCCN1C(=O)c2ccccc2[C@@]2(C(=O)OCC)Cc3cc(OC)ccc3[C@@H]12	-17	.	.	0	.
COc1cc2c(cc1OC)C1C(=O)c3ccc4c(c3OC1CO2)CC(C(C)C)O4 (stereo not drawn)	8	.	.	4	.
NCCc1ccccc1	81*	10	-3	92*	-7
